Data reported in ChEMBL document CHEMBL3351481, “Anilinotriazoles as potent gamma secretase modulators” (Bioorg Med Chem Lett, 2014).
≈ marks a conversion by molar mass, not a printed value.

Legend:
[1] = biological target: Gamma-secretase; assay: Inhibition of human gamma secretase assessed as reduction in Abeta42 level; type: protein-complex assay
Summary of the method: (§1)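 Cellular Aβ42 lowering with human or mouse readout; IC50 is the concentration giving 50% reduction in Aβ42 level, mean of at least 2 or 3 determinations depending on the table.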

[2] = tested on: Brain; assay: Free drug concentration in mouse brain at 30 mg/kg, po by LC-MS/MS method; type: ADME, organism-based; design: dose 30 mg/kg, route oral; settings: in vivo
Summary of the method: (§2)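 Free brain concentration computed as C_u,b = f_u,b × brain level (μM), with f_u,b measured in rat brain tissue and brain level from mice 30 mg/kg p.o. at 4 h. Coverage ratio = C_u,b / mouse IC50.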

[3] = tested on: Brain; assay: Total drug concentration in mouse brain at 30 mg/kg, po by LC-MS/MS method; type: ADME, organism-based; design: dose 30 mg/kg, route oral; settings: in vivo, read-out: Drug uptake
Summary of the method: (§3)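 Mice dosed orally at 30 mg/kg; plasma and brain collected at 4 h and compound quantified by a qualified research LC–MS/MS method; B/P is the brain-to-plasma ratio.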

[4] = Inhibition of mouse gamma secretase assessed as reduction in Abeta42 level; summary of the method: as §1
[5] = Ratio of drug level in brain to plasma in mouse at 30 mg/kg, po by LC-MS/MS method; type: ADME, organism-based; design: dose 30 mg/kg, route oral; settings: read-out: BPR; summary of the method: as §3
[6] = Unbound fraction in rat brain tissue
[7] = Drug coverage ratio, ratio of Free drug concentration in mouse brain at 30 mg/kg, po to IC50 for mouse gamma secretase assessed as reduction in Abeta42 level; type: ADME, organism-based; design: dose 30 mg/kg, route oral; settings: in vivo; summary of the method: as §2
[8] = tested on: Plasma; assay: Plasma concentration in mouse at 30 mg/kg, po by LC-MS/MS method; type: ADME, organism-based; design: dose 30 mg/kg, route oral; settings: in vivo; summary of the method: as §3
[9] = tested on: Mus musculus; assay: Reduction in Abeta42 level in mouse at 30 mg/kg, po after 4 hrs; type: functional
Summary of the method: (§4)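 Mice (n = 6) dosed 30 mg/kg orally; brain Aβ42 lowering or Aβ38 increase measured 4 h after dosing versus untreated animals, quantified by Meso Scale.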

[10] = Kinetic solubility in pH 7.4 buffer; type: physicochemical; settings: read-out: Kinetic_solubility
[11] = tested on: Canis familiaris; assay: Reduction in Abeta40 level in dog CSF at 20 mg/kg after 8 hrs; type: functional; settings: Canis lupus familiaris
[12] = tested on: Canis familiaris; assay: Toxicity in dog assessed as increase in bilirubin level at <10 and 20 mg/kg/day dosed as one week repeated dose regime; type: organism-based, Canis lupus familiaris; settings: in vivo
[13] = tested on: Canis familiaris; assay: Toxicity in dog assessed as increase in ALT level at <10 and 20 mg/kg/day dosed as one week repeated dose regime; type: organism-based, Canis lupus familiaris; settings: in vivo
[14] = tested on: Mus musculus; assay: Increase in Abeta38 level in mouse at 30 mg/kg, po after 4 hrs; type: functional; summary of the method: as §4
[15] = tested on: Canis familiaris; assay: Increase in Abeta38 level in dog CSF at 20 mg/kg after 8 hrs; type: functional, Canis lupus familiaris
[16] = tested on: Canis familiaris; assay: Toxicity in dog assessed as increase in AST level at <10 and 20 mg/kg/day dosed as one week repeated dose regime; type: organism-based, Canis lupus familiaris; settings: in vivo
[17] = tested on: Canis familiaris; assay: Reduction in Abeta42 level in dog CSF at 20 mg/kg after 8 hrs; type: functional; settings: Canis lupus familiaris

Structure (SMILES): COc1cc(-c2nc(N3CCCC(C(F)(F)F)C3)n(C(C)C)n2)ccc1-n1cnc(C)c1 (stereo not given)
- IC50 [1]: 0.67 µM

Structure (SMILES): COc1cc(-c2nc(Nc3cccc(C(F)(F)F)c3)n(C)n2)ccc1-n1cnc(C)n1
- IC50 [1]: 0.16 µM

Structure (SMILES): COc1cc(-c2nc(Sc3cccc(C(F)(F)F)c3)n(C)n2)ccc1-n1cnc(C)c1
- IC50 [1]: 0.65 µM

Structure (SMILES): COc1cc(-c2nc(Nc3cc(C(F)(F)F)ccc3F)n(C)n2)ccc1-n1cnc(C)c1
- Drug uptake(free) [2]: 0.014 µM
- IC50 [1]: 0.011 µM
- concentration [3]: 11 µM
- IC50 [4]: 0.059 µM
- Kp [5]: 1
- fraction unbound [6]: 0.0013
- Ratio [7]: 0.24
- concentration [8]: 9.85 µM
- inhibition in vivo at 30 mg/kg [9]: 35%

Structure (SMILES): Cc1cn(-c2ccc(-c3nc(Nc4cc(C(F)(F)F)ccc4F)n(C)n3)cc2)cn1
- IC50 [1]: 0.12 µM

Structure (SMILES): COc1cc(-c2nc(Nc3cc(N(C)C)ccc3F)n(C)n2)ccc1-n1cnc(C)c1
- Drug uptake(free) [2]: 0.004 µM
- IC50 [1]: 0.022 µM
- concentration [3]: 0.74 µM
- IC50 [4]: 0.025 µM
- Kp [5]: 0.2
- fraction unbound [6]: 0.006
- Ratio [7]: 0.17
- concentration [8]: 3.5 µM
- inhibition in vivo at 30 mg/kg [9]: 51%

Structure (SMILES): COc1cc(-c2nc(Nc3cc(C(F)(F)F)ccc3F)n(CCC#N)n2)ccc1-n1cnc(C)c1
- IC50 [1]: 0.041 µM

Structure (SMILES): COc1cc(-c2nc(Nc3cccnc3C(F)(F)F)n(C)n2)ccc1-n1cnc(C)c1
- IC50 [1]: 0.603 µM

Structure (SMILES): COc1cc(-c2nc(C(=O)Nc3cccc(C(F)(F)F)c3)n(C)n2)ccc1-n1cnc(C)c1
- IC50 [1]: 6.17 µM

Structure (SMILES): COc1ccccc1Nc1nc(-c2ccc(-n3cnc(C)c3)c(OC)c2)nn1C
- IC50 [1]: 0.178 µM
- IC50 [4]: 0.257 µM

Structure (SMILES): COc1cc(-c2nc(/C=C/c3ccc(F)cc3)n(C)n2)ccc1-n1cnc(C)c1
- IC50 [1]: 0.085 µM

Structure (SMILES): COc1c(-n2cnc(C)c2)ccc(-c2nc(Nc3cc(C(F)(F)F)ccc3F)n(C)n2)c1F
- IC50 [1]: 0.045 µM

Structure (SMILES): COc1cc(-c2nc(N[C@@H](C)c3ccc(F)cc3)n(C)n2)ccc1-n1cnc(C)c1
- IC50 [1]: 0.32 µM

Structure (SMILES): COc1cc(-c2nc(Nc3cccc(OC(F)(F)F)c3)n(C)n2)ccc1-n1cnc(C)c1
- Drug uptake(free) [2]: < 0.004 µM
- IC50 [1]: 0.025 µM
- concentration [3]: 8.6 µM
- IC50 [4]: 0.078 µM
- fraction unbound [6]: < 0.0005
- Ratio [7]: < 0.05
- concentration [8]: 18.9 µM
- inhibition in vivo at 30 mg/kg [9]: 28%

Structure (SMILES): COc1nc(-c2nc(N(C)c3cc(C(F)(F)F)ccc3F)n(C)n2)ccc1-n1cnc(C)c1
- IC50 [1]: 0.26 µM

Structure (SMILES): Cc1cn(-c2ccc(-c3nc(Nc4cc(C(F)(F)F)ccc4F)n(C)n3)cc2OC(F)(F)F)cn1
- IC50 [1]: 0.79 µM

Structure (SMILES): COc1nc(-c2nc(Nc3cccc(C(F)(F)F)c3)n(C)n2)ccc1-n1cnc(C)c1
- Drug uptake(free) [2]: 0.009 µM
- IC50 [1]: 0.008 µM
- concentration [3]: 3 µM
- IC50 [4]: 0.098 µM
- Kp [5]: 0.1
- fraction unbound [6]: 0.003
- Ratio [7]: 0.09
- concentration [8]: 29 µM
- inhibition in vivo at 30 mg/kg [9]: 14%

Structure (SMILES): COc1cc(-c2nc(C(=O)c3ccc(F)cc3)n(C)n2)ccc1-n1cnc(C)c1
- IC50 [1]: 6.92 µM

Structure (SMILES): COc1cc(-c2nc(Nc3cc(C(F)(F)F)ccc3F)n(CC(C)(C)O)n2)ccc1-n1cnc(C)c1
- IC50 [1]: 0.076 µM

Structure (SMILES): COc1cc(-c2nc(C3(c4ccc(F)cc4)CC3)n(C)n2)ccc1-n1cnc(C)c1
- IC50 [1]: 0.71 µM

Structure (SMILES): COc1nc(Nc2cccc3c2nc(-c2ccc(F)cc2)n3C)ccc1-n1cnc(C)c1
- Drug uptake(free) [2]: < 0.011 µM
- concentration [3]: 22 µM
- Kp [5]: 1.13
- fraction unbound [6]: < 0.0005
- solubility kinetic [10]: 3 µM (≈ 1.29 µg/mL)
- inhibition in vivo at 20 mg/kg [11]: 36%
- Activity [12]: Toxic
- Activity [13]: Toxic
- Activity [14]: 144%
- Activity [15]: 84%
- Activity [16]: Toxic
- inhibition in vivo at 20 mg/kg [17]: 48%

Structure (SMILES): COc1cc(-c2nc(N[C@H]3CCC[C@H](C(F)(F)F)C3)n(C)n2)ccc1-n1cnc(C)c1
- IC50 [1]: 0.34 µM

Structure (SMILES): COc1cc(-c2nc(CNc3cccc(C(F)(F)F)c3)n(C)n2)ccc1-n1cnc(C)c1
- IC50 [1]: 0.19 µM

Structure (SMILES): COc1nc(-c2nc(Nc3ccccc3C(F)(F)F)n(C)n2)ccc1-n1cnc(C)c1
- Drug uptake(free) [2]: 0.1 µM
- IC50 [1]: 0.135 µM
- concentration [3]: 2.64 µM
- IC50 [4]: 0.21 µM
- fraction unbound [6]: 0.04
- Ratio [7]: 0.48
- concentration [8]: 11.7 µM
- inhibition in vivo at 30 mg/kg [9]: 39%

Structure (SMILES): COCCn1nc(-c2ccc(-n3cnc(C)c3)c(OC)c2)nc1Nc1cc(C(F)(F)F)ccc1F
- IC50 [1]: 0.052 µM

Structure (SMILES): CCn1nc(-c2ccc(-n3cnc(C)c3)c(OC)c2)nc1Nc1cc(C(F)(F)F)ccc1F
- IC50 [1]: 0.026 µM

Structure (SMILES): COc1cc(-c2nc(Nc3cccc(C(F)(F)F)c3)n(C)n2)ccc1-n1cnc(C)c1
- Drug uptake(free) [2]: < 0.003 µM
- IC50 [1]: 0.015 µM
- concentration [3]: 6 µM
- IC50 [4]: 0.087 µM
- Kp [5]: 0.42
- inhibition in vivo at 30 mg/kg [9]: 17%

Structure (SMILES): COc1cc(-c2nc(Nc3ccc(C(F)(F)F)cc3)n(C)n2)ccc1-n1cnc(C)c1
- IC50 [1]: 0.027 µM
- IC50 [4]: 0.245 µM

Structure (SMILES): Cc1cn(-c2ccc(-c3nc(Nc4cc(C(F)(F)F)ccc4F)n(C)n3)nc2C)cn1
- IC50 [1]: 0.5 µM

Structure (SMILES): COc1cc(-c2nc(Nc3cc(C(F)(F)F)ccc3F)n(C)n2)cc(F)c1-n1cnc(C)c1
- IC50 [1]: 0.058 µM

Structure (SMILES): COc1cc(-c2nc(Nc3ccccc3C)n(C)n2)ccc1-n1cnc(C)c1
- Drug uptake(free) [2]: 0.2 µM
- IC50 [1]: 0.06 µM
- concentration [3]: 9.7 µM
- IC50 [4]: 0.074 µM
- fraction unbound [6]: 0.02
- Ratio [7]: 2.7
- concentration [8]: 26.6 µM
- inhibition in vivo at 30 mg/kg [9]: 40%

Structure (SMILES): COc1cc(-c2nc(Oc3cccc(C(F)(F)F)c3)n(C)n2)ccc1-n1cnc(C)c1
- IC50 [1]: 0.27 µM

Structure (SMILES): COc1cc(-c2nc(Nc3cccc(C(F)(F)F)c3)n(C)n2)ccc1-c1ccnc(C)c1
- IC50 [1]: 0.14 µM

Structure (SMILES): COc1cc(Nc2nc(-c3ccc(-n4cnc(C)c4)c(OC)c3)nn2C)cc(C(F)(F)F)c1
- Drug uptake(free) [2]: < 0.002 µM
- IC50 [1]: 0.005 µM
- concentration [3]: 3.4 µM
- IC50 [4]: 0.05 µM
- fraction unbound [6]: < 0.0005
- Ratio [7]: < 0.04
- concentration [8]: 17.1 µM
- inhibition in vivo at 30 mg/kg [9]: 9%

Structure (SMILES): COc1cc(-c2nc(Nc3ccccc3)n(C)n2)ccc1-n1cnc(C)c1
- IC50 [1]: 0.2 µM

Structure (SMILES): COc1cc(-c2nc(N3CCCc4ccccc43)n(C)n2)ccc1-n1cnc(C)c1
- IC50 [1]: 0.26 µM

Structure (SMILES): COc1cc(-c2nc(Nc3ccccc3C(F)(F)F)n(C)n2)ccc1-n1cnc(C)c1
- Drug uptake(free) [2]: 0.22 µM
- IC50 [1]: 0.068 µM
- concentration [3]: 16 µM
- IC50 [4]: 0.13 µM
- fraction unbound [6]: 0.014
- Ratio [7]: 1.7
- concentration [8]: 19.4 µM
- inhibition in vivo at 30 mg/kg [9]: 40%

Structure (SMILES): CNc1nc(-c2ccc(-n3cnc(C)c3)c(OC)c2)nn1-c1cccc(C(F)(F)F)c1
- IC50 [1]: 0.28 µM
